Source: ChEMBL document CHEMBL1649115, “Enhanced susceptibility to antifungal oligopeptides in yeast strains overexpressing ABC multidrug efflux pumps” (Antimicrob Agents Chemother, 2008)
≈ marks a conversion by molar mass, not a printed value. Non-standard residues stand in square brackets, D forms with d. Residues, ends and D or L forms follow the SMILES beside them. Phe(3-F) = N[C@@H](Cc1cccc(F)c1)C(=O)O

Experiments:
[1] = system: Saccharomyces cerevisiae; assay: Drug uptake in Saccharomyces cerevisiae ADCDR1 expressing Candida albicans CDR1 efflux pump at 200 uM pretreated for 10 mins measured after 60 mins by fluorescamine staining; type: ADME, organism-based; conditions: in vivo, 1 h
[2] = system: Saccharomyces cerevisiae; assay: Antifungal activity against Saccharomyces cerevisiae ADCDR1 expressing Candida albicans CDR1 efflux pump in YNPG-proline medium after 24 hrs by microdilution method; type: functional; conditions: ADCDR1, 24 h
[3] = system: Saccharomyces cerevisiae; assay: Drug uptake in Saccharomyces cerevisiae AD12345678 at 200 uM pretreated for 10 mins measured after 60 mins by fluorescamine staining; type: ADME, organism-based; conditions: in vivo, 1 h
[4] = system: Saccharomyces cerevisiae; assay: Drug uptake in Saccharomyces cerevisiae ADMDR1 at 50 uM pretreated for 10 mins measured after 60 mins by fluorescamine staining in presence of fluconazole; conditions: in vivo, 1 h
[5] = system: Saccharomyces cerevisiae; assay: Antifungal activity against wild type Saccharomyces cerevisiae ATCC 9763 in YNPG-proline medium after 24 hrs by microdilution method; type: functional; conditions: ATCC 9763, 24 h
[6] = system: Candida albicans; assay: Antifungal activity against wild type Candida albicans 10261 in RPMI-1640 buffered medium after 24 hrs by microdilution method; type: functional; conditions: Candida albicans, 10261, 24 h; read-out: MIC
Method in brief: (§1)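 C. albicans cells were grown in 2% glucose, 1% yeast extract, 1% Bacto peptone medium before testing. […] CARE-2 fingerprinting confirmed that each pair is a single strain.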

[7] = system: Saccharomyces cerevisiae; assay: Prodrug stability in Saccharomyces cerevisiae ADCDR2 expressing Candida albicans CDR2 efflux pump assessed as compound cleavage rate measured per mg of protein; type: ADME, organism-based; conditions: in vivo
[8] = system: Saccharomyces cerevisiae; assay: Antifungal activity against Saccharomyces cerevisiae ADCDR2 expressing Candida albicans CDR2 efflux pump in YNPG-proline medium after 24 hrs by microdilution method; type: functional; conditions: ADCDR2, 24 h
[9] = system: Saccharomyces cerevisiae; assay: Prodrug stability in wild type Saccharomyces cerevisiae ATCC 9763 assessed as compound cleavage rate measured per mg of protein; type: ADME, organism-based; conditions: in vivo
[10] = system: Saccharomyces cerevisiae; assay: Prodrug stability in Saccharomyces cerevisiae ADCDR1 expressing Candida albicans CDR1 efflux pump assessed as compound cleavage rate measured per mg of protein; type: ADME, organism-based; conditions: in vivo
[11] = system: Saccharomyces cerevisiae; assay: Prodrug stability in Saccharomyces cerevisiae ADMDR1 expressing Candida albicans MDR1 efflux pump assessed as compound cleavage rate measured per mg of protein; type: ADME, organism-based; conditions: in vivo
[12] = system: Candida albicans; assay: Antifungal activity against fluconazole resistant Candida albicans isolate Gu5 overexpressing CDR1 and CDR2 in RPMI-1640 buffered medium after 24 hrs by microdilution method; type: functional; conditions: isolate Gu5, 24 h
Method in brief: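 C. albicans cells were grown in 2% glucose, 1% yeast extract, 1% Bacto peptone medium before testing. CARE-2 fingerprinting confirmed that each pair is a single strain.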

[13] = system: Saccharomyces cerevisiae; assay: Drug uptake in Saccharomyces cerevisiae AD12345678 at 200 uM pretreated for 10 mins measured after 60 mins by fluorescamine staining in presence of fluconazole; type: ADME, organism-based; conditions: in vivo, 1 h
[14] = system: Candida albicans; assay: Antifungal activity against fluconazole resistant Candida albicans isolate B4 overexpressing MDR1 in RPMI-1640 buffered medium after 24 hrs by microdilution method; type: functional; conditions: Candida albicans, isolate B4, 24 h; read-out: MIC; method in brief: as §1
[15] = system: Saccharomyces cerevisiae; assay: Prodrug stability in Saccharomyces cerevisiae AD12345678 assessed as compound cleavage rate measured per mg of protein; type: ADME, organism-based; conditions: in vivo
[16] = system: Candida albicans; assay: Prodrug stability in fluconazole sensitive Candida albicans isolate B3 assessed as compound cleavage rate measured per mg of protein; type: ADME, organism-based; conditions: in vivo
[17] = system: Saccharomyces cerevisiae; assay: Drug uptake in Saccharomyces cerevisiae ADMDR1 expressing Candida albicans MDR1 efflux pump at 200 uM pretreated for 10 mins measured after 60 mins by fluorescamine staining; type: ADME, organism-based; conditions: in vivo, 1 h
[18] = system: Candida albicans; assay: Antifungal activity against fluconazole sensitive Candida albicans isolate B3 in RPMI-1640 buffered medium after 24 hrs by microdilution method; type: functional; conditions: Candida albicans, isolate B3, 24 h; read-out: MIC; method in brief: as §1
[19] = system: Saccharomyces cerevisiae; assay: Drug uptake in Saccharomyces cerevisiae ADCDR2 expressing Candida albicans CDR2 efflux pump at 200 uM pretreated for 10 mins measured after 60 mins by fluorescamine staining; type: ADME, organism-based; conditions: in vivo, 1 h
[20] = system: Saccharomyces cerevisiae; assay: Drug uptake in Saccharomyces cerevisiae ADCDR1 at 200 uM pretreated for 10 mins measured after 60 mins by fluorescamine staining in presence of fluconazole; type: ADME, organism-based; conditions: in vivo, 1 h
[21] = system: Saccharomyces cerevisiae; assay: Antifungal activity against Saccharomyces cerevisiae ADMDR1 expressing Candida albicans MDR1 efflux pump in YNPG-proline medium after 24 hrs by microdilution method; type: functional; conditions: ADMDR1, 24 h
[22] = system: Candida albicans; assay: Antifungal activity against fluconazole sensitive Candida albicans isolate Gu4 in RPMI-1640 buffered medium after 24 hrs by microdilution method; type: functional; conditions: Candida albicans, isolate Gu4, 24 h; read-out: MIC; method in brief: as §1
[23] = system: Saccharomyces cerevisiae; assay: Antifungal activity against Saccharomyces cerevisiae AD12345678 in YNPG-proline medium after 24 hrs by microdilution method; type: functional; conditions: AD12345678, 24 h
[24] = system: Saccharomyces cerevisiae; assay: Drug uptake in Saccharomyces cerevisiae ADCDR2 at 200 uM pretreated for 10 mins measured after 60 mins by fluorescamine staining in presence of fluconazole; type: ADME, organism-based; conditions: in vivo, 1 h
[25] = system: Candida albicans; assay: Prodrug stability in fluconazole sensitive Candida albicans isolate Gu4 assessed as compound cleavage rate measured per mg of protein; type: ADME, organism-based; conditions: in vivo
Method in brief: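 Oligopeptides were incubated with cell extracts of the yeast cells, and their hydrolytic enzymes cleaved them. The amino acids released were quantified by the Cd-ninhydrin method.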

[26] = system: Candida albicans; assay: Prodrug stability in wild type Candida albicans 10261 assessed as compound cleavage rate measured per mg of protein; type: ADME, organism-based; conditions: in vivo
[27] = system: Saccharomyces cerevisiae; assay: Antifungal activity against Saccharomyces cerevisiae ADCDR1 expressing Candida albicans CDR1 efflux pump in YNPG medium containing 1 mg/ml […] after 24 hrs by microdilution method; type: functional; conditions: ADCDR1, 24 h
[28] = system: Saccharomyces cerevisiae; assay: Antifungal activity against Saccharomyces cerevisiae ADCDR2 expressing Candida albicans CDR2 efflux pump in YNPG medium containing 1 mg/ml […] after 24 hrs by microdilution method; type: functional; conditions: ADCDR2, 24 h
[29] = system: Saccharomyces cerevisiae; assay: Antifungal activity against wild type Saccharomyces cerevisiae ATCC 9763 in YNPG medium containing 1 mg/ml […] after 24 hrs by microdilution method; type: functional; conditions: ATCC 9763, 24 h
[30] = system: Saccharomyces cerevisiae; assay: Antifungal activity against Saccharomyces cerevisiae AD12345678 in YNPG medium containing 1 mg/ml […] after 24 hrs by microdilution method; type: functional; conditions: AD12345678, 24 h
[31] = system: Saccharomyces cerevisiae; assay: Antifungal activity against Saccharomyces cerevisiae ADMDR1 expressing Candida albicans MDR1 efflux pump in YNPG medium containing 1 mg/ml […] after 24 hrs by microdilution method; type: functional; conditions: ADMDR1, 24 h

Row | Structure (SMILES) | Drug uptake [1] | MIC [2] | Drug uptake [3] | Drug uptake [4] | MIC [5] | MIC [6] | MIC [8] | MIC [12] | Drug uptake [13] | MIC [14] | Stability [16] | Drug uptake [17] | MIC [18] | Drug uptake [19] | Drug uptake [20] | MIC [21] | MIC [22] | MIC [23] | Drug uptake [24] | Stability [25] | also measured
1 | CC(C)C[C@H](N)C(=O)N[C@@H](Cc1cccc(F)c1)C(=O)O (H-Leu-[Phe(3-F)]-OH) | 1.95 nmol/min/mg | 8 µg/mL (≈ 27 µM) | 0.79 nmol/min/mg | 0.87 nmol/min/mg | 256 µg/mL (≈ 864 µM) | 64 µg/mL (≈ 216 µM) | 4 µg/mL (≈ 13.5 µM) | 8 µg/mL (≈ 27 µM) | 0.79 nmol/min/mg | 64 µg/mL (≈ 216 µM) | 20 nmol/min | 0.84 nmol/min/mg | 64 µg/mL (≈ 216 µM) | 2.37 nmol/min/mg | 1.82 nmol/min/mg | 256 µg/mL (≈ 864 µM) | 128 µg/mL (≈ 432 µM) | 256 µg/mL (≈ 864 µM) | 2.23 nmol/min/mg | 20 nmol/min | Stability [7]: 14 nmol/min; Stability [9]: 14 nmol/min; Stability [10]: 14 nmol/min; Stability [11]: 14 nmol/min; Stability [15]: 14 nmol/min; Stability [26]: 20 nmol/min
2 | [N-]=[N+]=CC(=O)OC[C@H](N)C(=O)O [AZASERINE] | 2.15 nmol/min/mg |  | 1.75 nmol/min/mg |  |  | 16 µg/mL (≈ 92.4 µM) |  | 16 µg/mL (≈ 92.4 µM) |  | 32 µg/mL (≈ 185 µM) |  | 1.7 nmol/min/mg | 32 µg/mL (≈ 185 µM) | 1.92 nmol/min/mg |  |  | 16 µg/mL (≈ 92.4 µM) |  |  |  | MIC [27]: 1 µg/mL (≈ 5.78 µM); MIC [28]: 1 µg/mL (≈ 5.78 µM); MIC [29]: 2 µg/mL (≈ 11.6 µM); MIC [30]: 2 µg/mL (≈ 11.6 µM); MIC [31]: 2 µg/mL (≈ 11.6 µM)
3 | NC(Cc1cccc(F)c1)C(=O)O (stereo not given) [M-FLUOROPHENYLALANINE] | 2.57 nmol/min/mg |  | 1.78 nmol/min/mg |  |  | 256 µg/mL (≈ 1400 µM) |  | 128 µg/mL (≈ 699 µM) |  | 128 µg/mL (≈ 699 µM) |  | 1.63 nmol/min/mg | 128 µg/mL (≈ 699 µM) | 1.86 nmol/min/mg |  |  | 128 µg/mL (≈ 699 µM) |  |  |  | MIC [27]: 16 µg/mL (≈ 87.3 µM); MIC [28]: 16 µg/mL (≈ 87.3 µM); MIC [29]: 32 µg/mL (≈ 175 µM); MIC [30]: 32 µg/mL (≈ 175 µM); MIC [31]: 32 µg/mL (≈ 175 µM)
4 | C[C@@H]([C@H](N)C(=O)N[C@H](C(=O)O)[C@H]1O[C@@H](n2ccc(=O)[nH]c2=O)[C@H](O)[C@@H]1O)[C@H](O)c1ccc(O)cn1 [NIKKOMYCIN] | 1.08 nmol/min/mg | 16 µg/mL (≈ 32.3 µM) | 0.33 nmol/min/mg | 0.34 nmol/min/mg | 128 µg/mL (≈ 258 µM) | 32 µg/mL (≈ 64.6 µM) | 16 µg/mL (≈ 32.3 µM) | 4 µg/mL (≈ 8.07 µM) | 0.32 nmol/min/mg | 8 µg/mL (≈ 16.1 µM) | 0.3 nmol/min | 0.32 nmol/min/mg | 8 µg/mL (≈ 16.1 µM) | 0.97 nmol/min/mg | 0.98 nmol/min/mg | 128 µg/mL (≈ 258 µM) | 16 µg/mL (≈ 32.3 µM) | 128 µg/mL (≈ 258 µM) | 0.88 nmol/min/mg | 0.3 nmol/min | Stability [26]: 0.3 nmol/min
